These results are taken from ChEMBL document CHEMBL4699667, “Discovery of the Potent, Selective, Orally Available CXCR7 Antagonist ACT-1004-1239” (J Med Chem, 2020).

Values after ≈ are worked out from the molar mass of the structure shown.

A short description of data set [1]: physchem. The following applies: octanol/water, pH 7.4.
The nature of data set [2]: physchem.
A short description of data set [3]: Solubility in FaSSIF-V1 medium. The data set is classed as physicochemical.
A short description of data set [4]: Solubility in FeSSIF-V1 medium. The data set is classed as physicochemical.
Data set [5] can be described thus: Aqueous solubility at pH 7. Format: physicochemical.
The nature of data set [6]: Drug level in plasma of DBA/1 mouse at 1 to 100 mg/kg, po administered as single dose measured after 0.5 to 24 hrs. Format: ADME, organism-based. The following applies: in vivo, dose 1-100 mg/kg, time 0.5-24 hrs. A digest of the protocol:
(§1)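 Naive male DBA/1 mice received one oral dose within the 1–100 mg/kg range, alongside a vehicle group. Compound plasma concentration was measured at 0.5, 6 or 24 h post-dose, with n = 3–5 per dose group. Values are mean + SEM, and the limit of quantification was 1.52 ng/mL.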

Data set [7] can be described thus: Tmax in DBA/1 mouse at 1 to 100 mg/kg, po administered as single dose measured after 0.5 to 24 hrs. The data set is classed as ADME, organism-based. The following applies: in vivo, dose 1-100 mg/kg, time 0.5-24 hrs. Put shortly:
as §1

Data set [8] in a line: Cmax in DBA/1 mouse plasma at 1 mg/kg, po administered as single dose measured after 0.5 hrs. Format: ADME, organism-based. Details: route oral, time 0.5 hrs, dose 1 mg/kg. A digest of the protocol: as §1
Data set [9] is described as follows: Cmax in DBA/1 mouse plasma at 100 mg/kg, po administered as single dose measured after 0.5 hrs. Details: route oral, dose 100 mg/kg, time 0.5 hrs. Format: ADME, organism-based. Put shortly: as §1
A short description of data set [10]: Plasma concentration in DBA/1 mouse plasma at 30 mg/kg, po administered as single dose measured after 24 hrs. The data set is classed as ADME, organism-based. Put shortly:
as §1

A short description of data set [11]: Plasma concentration in DBA/1 mouse plasma at 100 mg/kg, po administered as single dose measured after 24 hrs. The data set is classed as ADME, organism-based. A digest of the protocol: as §1
Data set [12] in a line: AUC (0 to last) in Wistar rat at 10 mg/kg, po after 24 hrs by LC-MS-MS analysis. Format: ADME, organism-based. Details: route oral, dose 10 mg/kg, time 24 hrs. The following applies: in vivo. Put shortly: (§2)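 Rats received a single oral dose of 10 mg/kg (n = 3). Parameters are averages and Tmax is the median. Plasma was sampled at 8 h post-dose, among other times. Bioavailability is referenced to the 1 mg/kg iv dose (n = 2).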

Data set [13] is described as follows: AUC (0 to last) in beagle dog at 1 mg/kg, po after 24 hrs by LC-MS-MS analysis. To be noted: in vivo. Format: ADME, organism-based, Canis lupus familiaris. Details: route oral, time 24 hrs, dose 1 mg/kg. Put shortly:
(§3)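 Dogs received a single oral dose of 1 mg/kg (n = 2). Parameters are averages and Tmax is the median. Plasma was sampled at 8 h post-dose, among other times. Bioavailability is referenced to the 1 mg/kg iv dose (n = 2).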

Data set [14] is described as follows: Cmax in Wistar rat at 10 mg/kg, po after 24 hrs by LC-MS-MS analysis. The following applies: in vivo. Format: ADME, organism-based. Details: route oral, time 24 hrs, dose 10 mg/kg. Put shortly:
as §2

Data set [15] can be described thus: Cmax in beagle dog at 1 mg/kg, po after 24 hrs by LC-MS-MS analysis. Format: ADME, organism-based, Canis lupus familiaris. Details: route oral, dose 1 mg/kg, time 24 hrs. The following applies: in vivo. Put shortly:
as §3

A short description of data set [16]: Tmax in Wistar rat at 10 mg/kg, po after 24 hrs by LC-MS-MS analysis. To be noted: in vivo. The data set is classed as ADME, organism-based. Put shortly: as §2
Data set [17] can be described thus: Tmax in beagle dog at 1 mg/kg, po after 24 hrs by LC-MS-MS analysis. The following applies: in vivo. Format: ADME, organism-based, Canis lupus familiaris. Put shortly: as §3
Data set [18] can be described thus: Oral bioavailability in Wistar rat at 10 mg/kg after 24 hrs by LC-MS-MS analysis. Format: ADME, organism-based. To be noted: in vivo. Put shortly: as §2
The nature of data set [19]: Oral bioavailability in beagle dog at 1 mg/kg after 24 hrs by LC-MS-MS analysis. The data set is classed as ADME, organism-based, Canis lupus familiaris. To be noted: in vivo. A digest of the protocol:
as §3

Data set [20] can be described thus: AUC (0 to infinity) in Wistar rat at 1 mg/kg, iv after 24 hrs by LC-MS-MS analysis. Format: ADME, organism-based. The following applies: in vivo. Details: route intravenous, dose 1 mg/kg, time 24 hrs. A digest of the protocol:
(§4)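 Single intravenous dose of 1 mg/kg in rat and in dog, with n = 2 animals per species. Parameters are reported as averages. Blood clearance is plasma clearance corrected for blood/plasma partitioning and expressed as a fraction of liver blood flow.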

Data set [21] can be described thus: AUC (0 to infinity) in beagle dog at 1 mg/kg, iv after 24 hrs by LC-MS-MS analysis. Details: route intravenous, dose 1 mg/kg, time 24 hrs. The data set is classed as ADME, organism-based, Canis lupus familiaris. To be noted: in vivo. A digest of the protocol:
as §4

Data set [22] in a line: Volume of distribution at steady state in Wistar rat at 1 mg/kg, iv after 24 hrs by LC-MS-MS analysis. To be noted: in vivo, read-out: Vdss. The data set is classed as ADME, organism-based. Put shortly:
as §4

Data set [23] in a line: Volume of distribution at steady state in beagle dog at 1 mg/kg, iv after 24 hrs by LC-MS-MS analysis. The data set is classed as ADME, organism-based, Canis lupus familiaris. The following applies: in vivo, read-out: Vdss. Put shortly: as §4
Data set [24] can be described thus: Plasma concentration in Wistar rat at 10 mg/kg, po after 8 hrs by LC-MS-MS analysis. The data set is classed as ADME, organism-based. A digest of the protocol: as §2
The nature of data set [25]: Plasma concentration in beagle dog at 1 mg/kg, po after 8 hrs by LC-MS-MS analysis. The data set is classed as ADME, organism-based, Canis lupus familiaris. A digest of the protocol:
as §3

As usually defined, the logD is the decadic logarithm of the distribution of all forms, ionised or not, between an organic phase and buffer at a given pH. A low value points to lower lipophilicity. As usually defined, the pKa is the negative logarithm of the acid dissociation constant. Read a high pKa as a group that holds its proton tightly. In turn, `CN1CC[C@H](NC(=O)c2cc(-c3ccc(F)cc3F)on2)[C@@H](C(=O)NC2(c3ncccn3)CC2)C1` came in with a pH-dependent lipophilicity (logD) in [1] of 1.7. This molecule also returned a pKa in [2] of 7.3.
On the same counts, the results for `O=C(N[C@H]1CCN(CC2(F)CC2)C[C@@H]1C(=O)NC1(c2ncccn2)CC1)c1cc(-c2ccc(F)cc2F)on1` are 2.7 and 6.2.
On the same counts, the results for `O=C(N[C@H]1CCN(CCCF)C[C@@H]1C(=O)NC1(c2ncccn2)CC1)c1cc(-c2ccc(F)cc2F)on1` are 2.2 and 6.8.
As to `O=C(NC1CCN(C2CCCCC2)CC1)c1noc(-c2ccc(F)cc2F)n1`, in [1], the logD was determined as 1.6.
A word on the solubility: it is the concentration that dissolves in the medium under given conditions. Higher therefore signals much dissolved substance. Turning to `C[C@@H](NC(=O)[C@H]1CN(C2CCCCC2)CC[C@@H]1NC(=O)c1cc(-c2ccc(F)cc2F)on1)c1ccccn1`, the solubility in [3] was 38 µg/mL (≈ 70.7 µM); in [4] it was over 910 µg/mL; in [5] it was 4 µg/mL (≈ 7.44 µM). The same molecule returned a pH-dependent lipophilicity (logD) in data set [1] of 3.9.
In turn, `O=C(N[C@H]1CCN(C2CCC2)C[C@@H]1C(=O)NC1(c2ncccn2)CC1)c1cc(-c2ccc(F)cc2F)on1` returned a log distribution coefficient (logD) in data set [1] of 2.9. In data set [2], this molecule gave a pKa of 7.4.
With `COCCN1CC[C@H](NC(=O)c2cc(-c3ccc(F)cc3F)on2)[C@@H](C(=O)NC2(c3ncccn3)CC2)C1`, the logD in data set [1] came to 1.9. Further, the pKa in data set [2] is 6.7.
With `CC(C)(NC(=O)[C@H]1CN(C2CCCCC2)CC[C@@H]1NC(=O)c1cc(-c2ccc(F)cc2F)on1)c1ccccn1`, the pH-dependent lipophilicity (logD) in [1] was 3.8.
For `CCN1CC[C@H](NC(=O)c2cc(-c3ccc(F)cc3F)on2)[C@@H](C(=O)NC2(c3ncccn3)CC2)C1`, the logD in data set [1] amounted to 1.8. In data set [2], this molecule registered a pKa of 7.6.
On the same counts, the results for `O=C(N[C@H]1CCNC[C@@H]1C(=O)NC1(c2ncccn2)CC1)c1cc(-c2ccc(F)cc2F)on1` are 0.6 and 8.1.
On to `C[C@@H](NC(=O)[C@H]1CN(C2CCCCC2)CC[C@@H]1NC(=O)c1cc(-c2ccc(F)cc2F)on1)c1ccccc1`, for which the logD in data set [1] is over 4.1.
In general, Tmax refers to the time at which the peak concentration occurs. Usually Cmax stands for the highest concentration seen after dosing. In the case of `O=C(N[C@H]1CCN(CC2CC2)C[C@@H]1C(=O)NC1(c2ncccn2)CC1)c1cc(-c2ccc(F)cc2F)on1`, the solubility is 513 µg/mL (≈ 982 µM) in data set [3], over 880 µg/mL in data set [4] and 374 µg/mL (≈ 716 µM) in data set [5]. In addition, the Drug uptake result in data set [6] is given as “Dose-dependent effect”. Also, in [7], the Tmax came out at 30 min. For the same molecule, the Cmax was 6 ng/mL in data set [8] and 4280 ng/mL in data set [9]. The concentration at 24 h in data set [10] was under 1.52 ng/mL; in data set [11], 14 ng/mL. In data set [1], this molecule registered a logD of 2.5. The pKa in data set [2] was 7.7.
`CC(C)N1CC[C@H](NC(=O)c2cc(-c3ccc(F)cc3F)on2)[C@@H](C(=O)NC2(c3ncccn3)CC2)C1` had a logD in data set [1] of 1.8. The same molecule registered a pKa in data set [2] of 8.
Molecule `O=C(N[C@H]1CCN(C2CCCCC2)C[C@@H]1C(=O)NCc1ccccc1)c1cc(-c2ccc(F)cc2F)on1` showed a logD in data set [1] of over 4.1.
On to `O=C(N[C@H]1CCN(C2CC2)C[C@@H]1C(=O)NC1(c2ncccn2)CC1)c1cc(-c2ccc(F)cc2F)on1`, for which the log distribution coefficient (logD) in [1] stood at 2.4. In [2], the pKa was 6.1.
`CCCN1CC[C@H](NC(=O)c2cc(-c3ccc(F)cc3F)on2)[C@@H](C(=O)NC2(c3ncccn3)CC2)C1`: the logD in data set [1] worked out at 2.5. In [2], this molecule registered a pKa of 7.6.
On to `O=C(N[C@H]1CCN(C2CCCCC2)C[C@@H]1C(=O)NC1(c2ccccn2)CC1)c1cc(-c2ccc(F)cc2F)on1`, for which, in data set [1], the logD is over 3.8.
In data set [1], `O=C(N[C@H]1CCN(C2CC(F)(F)C2)C[C@@H]1C(=O)NC1(c2ncccn2)CC1)c1cc(-c2ccc(F)cc2F)on1` yielded a logD of 2.9. In [2], this molecule showed a pKa of 5.2.
As for `O=C(NC1CCN(C2CCCCC2)CC1)c1cc(-c2ccc(F)cc2F)on1`, the solubility in [3] worked out at 144 µg/mL (≈ 370 µM); in data set [4], 196 µg/mL (≈ 503 µM); in data set [5] it was 15 µg/mL (≈ 38.5 µM).
The molecule `O=C(N[C@H]1CCN(C2CCCCC2)C[C@@H]1C(=O)NC1(c2ncccn2)CC1)c1cc(-c2ccc(F)cc2F)on1` came in with a logD in data set [1] of 2.9.
A word on the bioavailability: it is dose-corrected exposure relative to a reference, in per cent. In general, AUC refers to concentration integrated over time. Higher therefore signals high exposure. As for `Cl.O=C(N[C@H]1CCN(CC2CC2)C[C@@H]1C(=O)NC1(c2ncccn2)CC1)c1cc(-c2ccc(F)cc2F)on1`, the AUClast in [12] is 827 ng·h/mL; in data set [13] it was 3620 ng·h/mL. Also, the highest concentration (Cmax) stood at 600 ng/mL in [14] and 314 ng/mL in data set [15]. For the same molecule, the Tmax in data set [16] turned out to be 30 min; in [17], 90 min. Besides, the bioavailability is 35% in data set [18] and 61% in data set [19]. Besides, the results for the AUC in data set [20] and in data set [21] were 238 ng·h/mL and 5940 ng·h/mL, respectively. Further, the Vd in data set [22] worked out at 3.6 L/kg; in data set [23] it was 1.6 L/kg. The figures for the concentration at 8 h in [24] and in data set [25] were 18.3 ng/mL and 185 ng/mL, respectively.
Consider `O=C(N[C@H]1CCN(CC2CCC2)C[C@@H]1C(=O)NC1(c2ncccn2)CC1)c1cc(-c2ccc(F)cc2F)on1`, for which the logD in data set [1] was determined as 3.1. Further, the pKa in data set [2] turned out to be 7.7.
On the same counts, the results for `CC(=O)N1CC[C@H](NC(=O)c2cc(-c3ccc(F)cc3F)on2)[C@@H](C(=O)NC2(c3ncccn3)CC2)C1` are 1.6 and under 2.
As for `CN(C)C(=O)[C@H]1CN(C2CCCCC2)CC[C@@H]1NC(=O)c1cc(-c2ccc(F)cc2F)on1` (racemic), the solubility in [3] worked out at 569 µg/mL (≈ 1240 µM); in data set [4], 652 µg/mL (≈ 1420 µM); in [5], 192 µg/mL (≈ 417 µM).
